Assay results from ChEMBL document CHEMBL3352396, “Zwitterionic pyrimidinium adducts as antioxidants with therapeutic potential as nitric oxide scavenger” (Eur J Med Chem, 2014).

Assay: Nitric oxide scavenging activity by naphthylethylenediamine dihydrochloride based Griesse-Ilosavay method
How it was run: (§1)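 Modified Griess-Ilosavay assay. Test sample in DMSO was mixed with potassium phosphate buffer (10 mM, pH 7.4) and sodium nitroprusside (10 mM stock), then incubated at 25 °C for 150 min to form nitrite. Sulphanilic acid reagent (0.33%) and N-(1-naphthyl)ethylenediamine dihydrochloride (0.1% w/v) were added, and the mixture stood 1–2 min. Absorbance was read at 546 nm against a blank. Ascorbic acid was the positive control and DMSO the blank. IC50 was obtained by […].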
Molecule O=Cc1ccc(C(c2c(O)[nH]c(=O)[nH]c2=O)c2c(O)[nH]c(=O)[nH]c2=O)cc1 has an IC50 of 330 µM.
In the case of Cc1ccc(C(c2c(O)n(C)c(=O)n(C)c2=O)c2c(O)n(C)c(=O)n(C)c2=O)cc1, the IC50 is reported as 230 µM.
Cn1c(O)c(C(C2=C(O)CC(C)(C)CC2=O)c2ccc(C=O)cc2)c(=O)n(C)c1=O (centres undefined) gave an IC50 of 380 µM.
Cn1c(O)c(C(c2ccc(O)cc2)c2c(O)n(C)c(=O)n(C)c2=O)c(=O)n(C)c1=O gave an IC50 of 310 µM.
Molecule O=C1O[C@H]([C@@H](O)CO)C(O)=C1O [ASCORBIC ACID] has an IC50 of 618 µM.
O=c1[nH]c(O)c(C(c2ccc(Cl)cc2)c2c(O)[nH]c(=O)[nH]c2=O)c(=O)[nH]1 gave an IC50 of 304 µM.
Work on Cn1c(O)c(C(c2ccc(Cl)cc2)c2c(O)n(C)c(=O)n(C)c2=O)c(=O)n(C)c1=O yielded an IC50 of 75 µM.
Molecule Cc1ccc(C(c2c(O)[nH]c(=O)[nH]c2=O)c2c(O)[nH]c(=O)[nH]c2=O)cc1 has an IC50 of 377 µM.
In the case of Cn1c(O)c(C(c2cccc(Br)c2)c2c(O)n(C)c(=O)n(C)c2=O)c(=O)n(C)c1=O, the IC50 is reported as 70.1 µM.
Molecule Cn1c(O)c(C(c2ccc(C=O)cc2)c2c(O)n(C)c(=O)n(C)c2=O)c(=O)n(C)c1=O has an IC50 of 113 µM.
Work on Cn1c(O)c(C(C2=C(O)CC(C)(C)CC2=O)c2ccc([N+](=O)[O-])cc2)c(=O)n(C)c1=O (centres undefined) yielded an IC50 of 466 µM.
For Cn1c(O)c(C(C2=C(O)CC(C)(C)CC2=O)c2ccccc2)c(=O)n(C)c1=O (centres undefined), the IC50 was 290 µM.
In the case of Cc1ccc(C(C2=C(O)CC(C)(C)CC2=O)c2c(O)[nH]c(=O)[nH]c2=O)cc1 (centres undefined), the IC50 is reported as 432 µM.
O=c1[nH]c(O)c(C(c2ccc3ccccc3c2)c2c(O)[nH]c(=O)[nH]c2=O)c(=O)[nH]1 gave an IC50 of 308 µM.
For CC1(C)CC(=O)C(C(C2=C(O)CC(C)(C)CC2=O)c2ccc([N+](=O)[O-])cc2)=C(O)C1, the IC50 was 281 µM.
In the case of CC1(C)CC(=O)C(C(c2ccccc2)c2c(O)[nH]c(=O)[nH]c2=O)=C(O)C1 (centres undefined), the IC50 is reported as 361 µM.
With CC1(C)CC(=O)C(C(c2ccc(C=O)cc2)c2c(O)[nH]c(=O)[nH]c2=O)=C(O)C1 (centres undefined) the IC50 was 439 µM.
With Cc1cccc(C(c2c(O)n(C)c(=O)n(C)c2=O)c2c(O)n(C)c(=O)n(C)c2=O)c1 the IC50 was 174 µM.
Molecule Cn1c(O)c(C(c2ccc([N+](=O)[O-])cc2)c2c(O)n(C)c(=O)n(C)c2=O)c(=O)n(C)c1=O has an IC50 of 69 µM.
Work on Cn1c(O)c(C(C2=C(O)CC(C)(C)CC2=O)c2ccc(Cl)cc2Cl)c(=O)n(C)c1=O (centres undefined) yielded an IC50 of 175 µM.
COc1ccc(C(c2c(O)n(C)c(=O)n(C)c2=O)c2c(O)n(C)c(=O)n(C)c2=O)cc1 gave an IC50 of 234 µM.
For COc1ccc(C(c2c(O)[nH]c(=O)[nH]c2=O)c2c(O)[nH]c(=O)[nH]c2=O)cc1, the IC50 was 206 µM.
Work on Cn1c(O)c(C(c2ccc3ccccc3c2)c2c(O)n(C)c(=O)n(C)c2=O)c(=O)n(C)c1=O yielded an IC50 of 79.1 µM.

Assay: Nitric oxide scavenging activity by naphthylethylenediamine dihydrochloride based Griesse-Ilosavay method relative to ascorbic acid
How it was run: as §1
Work on Cn1c(O)c(C(C2=C(O)CC(C)(C)CC2=O)c2ccc(Cl)cc2Cl)c(=O)n(C)c1=O (centres undefined) yielded a Ratio IC50 of 500.
